A short description of series [1]: Neurotoxicity in ip dosed albino CF1 mouse by rotorod test. The class given is toxicity, organism-based. The conditions noted are these: in vivo. On the technique in general: In the rotarod test animals must keep their balance on a rotating rod.
In series [2] the test system is Mus musculus. In words: Neurotoxicity in ip dosed albino CF1 mouse assessed as time to peak effect by rotorod test. The class given is toxicity, organism-based. As to conditions: in vivo.
In series [3] the test system is Mus musculus. In words: Anticonvulsant activity against 6 Hz psychomotor seizure in ip dosed albino CF1 mouse assessed as time to peak effect by minimal clonic seizure test. Format: functional.
For series [4], the system named is Mus musculus. In words: Anticonvulsant activity against 6 Hz psychomotor seizure in ip dosed albino CF1 mouse by minimal clonic seizure test. Format: functional.
The subject of series [5] is Mus musculus. As to the kind of experiment: Anticonvulsant activity in albino CF1 mouse assessed as assessed as protection against 6 Hz psychomotor seizure at 100 mg/kg, ip after 4 hrs by minimal clonic seizure test. The conditions noted are these: route intraperitoneal. The class given is functional. A digest of the protocol:
(§1)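 Male CF-1 mice, groups of four, dosed ip in 0.5% methylcellulose/water suspension, then challenged by 6-Hz corneal stimulation at 32 mA (0.2 ms pulses, 3 s, constant current) at 0.25, 0.5, 1, 2 or 4 h; count of mice out of four protected from stunned posture/clonic seizure.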

Series [6] deals with Mus musculus. As to the kind of experiment: Anticonvulsant activity in albino CF1 mouse assessed as assessed as protection against 6 Hz psychomotor seizure at 100 mg/kg, ip after 2 hrs by minimal clonic seizure test. The conditions noted are these: route intraperitoneal. Format: functional. A digest of the protocol:
as §1

The test system of series [7] is Mus musculus. In words: Anticonvulsant activity in albino CF1 mouse assessed as assessed as protection against 6 Hz psychomotor seizure at 100 mg/kg, ip after 1 hr by minimal clonic seizure test. Format: functional. As to conditions: route intraperitoneal. A digest of the protocol: as §1
Series [8] deals with Mus musculus. In words: Anticonvulsant activity in albino CF1 mouse assessed as assessed as protection against 6 Hz psychomotor seizure at 100 mg/kg, ip after 0.25 hr by minimal clonic seizure test. The class given is functional. As to conditions: route intraperitoneal. A digest of the protocol: as §1
In series [9] the test system is Rattus norvegicus. As to the kind of experiment: Anticonvulsant activity in albino Sprague-Dawley rat assessed as protection against maximal electroshock-induced seizures at 30 mg/kg, po measured after 4 hrs. Format: functional. A digest of the protocol:
(§2)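 Male Sprague-Dawley rats, four per group, dosed p.o. at 30 mg/kg in 0.5% methylcellulose/water suspension; MES test at 0.25, 0.5, 1, 2 and 4 h, motor impairment examined in parallel; number of rats out of four protected.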

Series [10] deals with Rattus norvegicus. In words: Anticonvulsant activity in albino Sprague-Dawley rat assessed as protection against maximal electroshock-induced seizures at 30 mg/kg, po measured after 2 hrs. Format: functional. A digest of the protocol: as §2
On the technique in general: Protection in the maximal electroshock model is a classic sign of anticonvulsant action.

The test system of series [11] is Rattus norvegicus. In words: Anticonvulsant activity in albino Sprague-Dawley rat assessed as protection against maximal electroshock-induced seizures at 30 mg/kg, po measured after 1 hr. The class given is functional. A digest of the protocol:
as §2

The test system of series [12] is Rattus norvegicus. As to the kind of experiment: Anticonvulsant activity in albino Sprague-Dawley rat assessed as protection against maximal electroshock-induced seizures at 30 mg/kg, po measured after 0.5 hr. Format: functional. The essentials: as §2
For series [13], the system named is Rattus norvegicus. In words: Anticonvulsant activity in albino Sprague-Dawley rat assessed as protection against maximal electroshock-induced seizures at 30 mg/kg, po measured after 0.25 hr. The class given is functional. A digest of the protocol:
as §2

The subject of series [14] is Mus musculus. In words: Neurotoxicity in albino CF1 mouse assessed as minimum motor impairment at 300 mg/kg, ip measured after 4 hrs by rotorod test. The class given is toxicity, organism-based. Further details: dose 300 mg/kg, route intraperitoneal. As to conditions: in vivo. A digest of the protocol:
(§3)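 Male CF-1 mice given ip suspension in 0.5% methylcellulose/water at 30, 100 and 300 mg/kg; MES, scPTZ (pentylenetetrazole 85 mg/kg sc, CD97 dose for clonic seizures ≥5 s) and rotarod (inability to hold balance 1 min in each of three trials) assessed at 0.5 and 4 h; value is minimum dose active in half or more animals.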

For series [15], the system named is Mus musculus. As to the kind of experiment: Neurotoxicity in albino CF1 mouse assessed as minimum motor impairment at 300 mg/kg, ip measured after 0.5 hr by rotorod test. Format: toxicity, organism-based. On the set-up: dose 300 mg/kg, route intraperitoneal. As to conditions: in vivo. A digest of the protocol:
as §3

Series [16] concerns Mus musculus. In words: Anticonvulsant activity in albino CF1 mouse assessed as protection against subcutaneous pentylenetetrazole-induced convulsion at 300 mg/kg, ip measured after 4 hrs. The class given is functional, organism-based. On the set-up: dose 300 mg/kg. A digest of the protocol: as §3
Series [17] deals with Mus musculus. In words: Anticonvulsant activity in albino CF1 mouse assessed as protection against subcutaneous pentylenetetrazole-induced convulsion at 300 mg/kg, ip measured after 0.5 hrs. On the set-up: dose 300 mg/kg. Format: functional, organism-based. The essentials: as §3
For series [18], the system named is Mus musculus. In words: Anticonvulsant activity in albino CF1 mouse assessed as protection against maximal electroshock-induced seizures at 300 mg/kg, ip measured after 0.5 hr. On the set-up: dose 300 mg/kg. Format: functional, organism-based. The essentials: as §3
The subject of series [19] is Mus musculus. In words: Anticonvulsant activity in albino CF1 mouse assessed as protection against maximal electroshock-induced seizures at 300 mg/kg, ip measured after 4 hrs. The class given is functional, organism-based. On the set-up: dose 300 mg/kg. A digest of the protocol:
as §3

Series [20] deals with Mus musculus. In words: Anticonvulsant activity in albino CF1 mouse assessed as assessed as protection against 6 Hz psychomotor seizure at 100 mg/kg, ip after 0.5 hr by minimal clonic seizure test. Format: functional. As to conditions: route intraperitoneal. The essentials: as §1
The subject of series [21] is Mus musculus. As to the kind of experiment: Toxicity in albino CF1 mouse assessed as diarrhea at 300 mg/kg, ip measured after 4 hrs by rotorod test. Format: organism-based. On the set-up: dose 300 mg/kg, route intraperitoneal. As to conditions: in vivo.
For series [22], the system named is Mus musculus. In words: Anticonvulsant activity in ip dosed albino CF1 mouse assessed as protection against maximal electroshock-induced seizures in half or more animals measured after 4 hrs. The conditions noted are these: read-out: MED. Format: functional. A digest of the protocol: as §3

Calls of active or inactive are those of the source. The calls are words filed in the database; no cut-off is given here.

Usually TD50 stands for the 50% point of the dose-response relation for the toxic effect studied. Low values mean harm at a small dose, high ones harm only at a large dose. On to `CC[C@@H](C(N)=O)N1CCCC1=O`, for which the TD50 in series [1] is more than 500 mg/kg. Also, the Time in the series on Mus musculus [2] and with Mus musculus [3] was 1 h each time.

One may read the ED50 as the midpoint of the dose-response relation. Low readings indicate an effect at a small dose, high ones a need for a large dose. Consider `O=C1CC(c2ccccc2)C(=O)N1CN1CCN(c2ncccn2)CC1` (racemic), for which the Time in the series with Mus musculus [2] and in the series with Mus musculus [3] was 1 h each time. The same compound had an ED50 in the series on Mus musculus [4] of 103 mg/kg. Moreover, the Activity in the series on Mus musculus [5] is 0%; in the series on Mus musculus [6], 50%; in the series on Mus musculus [7] it was 50%; with Mus musculus [8], 75%; in the series with Mus musculus [14], “Non-toxic”; with Mus musculus [15], “Non-toxic”. The Activity with Mus musculus [20] is 50%. Further, the outcome with Rattus norvegicus [9], with Rattus norvegicus [10], with Rattus norvegicus [11], in the series on Rattus norvegicus [12], in the series with Rattus norvegicus [13] and in the series on Mus musculus [16] was inactive. The outcome with Mus musculus [17], with Mus musculus [18] and in the series with Mus musculus [19] was inactive.

For `O=C1CC(c2ccccc2Cl)C(=O)N1CN1CCN(c2ncccn2)CC1` (racemic), the result with Rattus norvegicus [9], in the series on Rattus norvegicus [10], in the series with Rattus norvegicus [11], in the series on Rattus norvegicus [12], in the series on Rattus norvegicus [13] and with Mus musculus [16] was inactive. In addition, the result in the series on Mus musculus [17] and with Mus musculus [18] was inactive. Moreover, in the series with Mus musculus [21], the MED was determined as 300 mg/kg. Moreover, in the series on Mus musculus [15], the Activity result is on record as “Non-toxic”. Moreover, the minimal effective dose in the series on Mus musculus [22] was found to be 100 mg/kg.

The record behind these values is ChEMBL document CHEMBL2440012, “Design, synthesis and anticonvulsant properties of new N-Mannich bases derived from 3-phenylpyrrolidine-2,5-diones” (Bioorg Med Chem, 2013).
